Assay results as given in ChEMBL document CHEMBL1944548, “Discovery of kinase spectrum selective macrocycle (16E)-14-methyl-20-oxa-5,7,14,26-tetraazatetracyclo[19.3.1.1(2,6).1(8,12)]heptacosa-1(25),2(26),3,5,8(27),9,11,16,21,23-decaene (SB1317/TG02), a potent inhibitor of cyclin dependent kinases (CDKs), Janus kinase 2 (JAK2), and fms-like tyrosine …” (J Med Chem, 2012).
≈ marks a conversion by molar mass, not a printed value. Calls of active or inactive are those of the source. The calls are words filed in the database; no cut-off is given here.

How the values were obtained:
[1] = biological target: Cytochrome P450 2D6 (Homo sapiens, UniProt P10635); test: Inhibition of CYP2D6 in human liver microsomes using dextromethorphan as substrate after 30 mins by LC-MS/MS analysis; type: ADME, Microsome
Method in brief: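 Human liver microsomes with 1 mM NADPH at 37 °C. Test concentrations 0.05, 0.25, 0.5, 2.5, 5 and 25 μM; final DMSO 0.35%. CYP1A: 0.25 mg/mL microsomes, ethoxyresorufin 0.5 μM, 5 min. CYP2D6: 0.5 mg/mL microsomes, dextromethorphan 5 μM, 30 min. IC50 from the fall in metabolite formation versus vehicle control. Selective inhibitors served as positive controls.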

[2] = Plasma protein binding in dog at 1000 ng/ml after 4 hrs by equilibrium dialysis method; type: ADME, cell-free, Canis lupus familiaris; conditions: read-out: PPB
Method in brief: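 Equilibrium dialysis of plasma (mouse, dog, human) spiked to 1000 ng/mL against PBS, 4 h at 37 °C. Buffer side extracted in triplicate with MTBE, dried, reconstituted in methanol/water 60:40, measured by LC−MS/MS.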

[3] = test system: HL-60; test: Antiproliferative activity against human HL60 cells after 48 hrs; type: functional, cell-based; conditions: HL-60, 48 h
[4] = biological target: Cytochrome P450 3A4 (Homo sapiens, UniProt P08684); test: Inhibition of CYP3A4 in human liver microsomes using midazolam as substrate after 5 mins by LC-MS/MS analysis; type: ADME, Microsome
[5] = Apparent permeability of the compound from basolateral to apical side in human Caco2 cells at 5 uM after 21 to 28 days by LC/MS analysis; type: ADME, cell-based; conditions: Caco-2
Method in brief: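 5 μM in HBSS (DMSO <1%) dosed apical or basolateral on 21−28-day confluent Caco-2 monolayers, both sides pH 7.4. Sampled at 2 h, quantified by LC/MS with four-point calibration. Monolayer integrity checked by pre-experiment TEER (450−650 Ωcm2) and Lucifer yellow; efflux ratio = Papp B→A / Papp A→B.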

[6] = test system: Ramos; test: Antitumor activity against human Ramos cells xenografted in BALB/c nude mouse assessed as tumor growth inhibition at 15 mg/kg, ip qd on a 5 days on 5 days off schedule for 15 days; type: functional; conditions: route intraperitoneal, read-out: GI
[7] = biological target: Tyrosine-protein kinase JAK2 (Homo sapiens, UniProt O60674); test: Inhibition of recombinant JAK2 using poly(Glu,Ala,Tyr) as substrate after 2 hrs by luminescence assay
[8] = Half life in rat liver microsomes at 5 uM by LC-MS/MS analysis; type: ADME, Microsome
Method in brief: (§1)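 5 μM with mouse, rat, dog or human liver microsomes (~0.87 mg/mL), 50 mM potassium phosphate pH 7.4, NADPH regeneration system, 37 °C.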

[9] = test system: COLO 205; test: Antiproliferative activity against human COLO205 cells after 48 hrs; type: functional, cell-based; conditions: COLO 205, 48 h
[10] = biological target: Cyclin-dependent kinase 2 (Homo sapiens) (UniProt P24941); test: Inhibition of CDK2 in human HCT116 cells assessed as Rb phosphorylation at 200 nM after 24 hrs by Western blot analysis; type: cell-based; conditions: HCT-116
Method in brief: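 HCT-116 cells (2 × 10^5 in McCoy's medium with 2 mM L-glutamine and 10% FBS) seeded 16−24 h before dosing. Each dish exposed to one compound concentration or DMSO for 24 h. Lysis in modified RIPA buffer; protein by Bradford. 30 μg lysate run on 10% SDS−PAGE, blotted to PVDF, probed for phospho-Rb and β-actin. ECL detection.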

[11] = test system: DU-145; test: Antiproliferative activity against human DU145 cells after 48 hrs; type: functional, cell-based; conditions: DU-145, 48 h
[12] = Terminal half life in BALB/c mouse at 75 mg/kg, po by LC-MS/MS analysis; type: ADME, organism-based; design: dose 75 mg/kg, route oral; conditions: in vivo, read-out: beta t1/2 (converted)
Method in brief: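 Male BALB/c mice, ~10−12 weeks, 17−22 g. Given 75 mg/kg by oral gavage as a suspension in 0.5% methylcellulose/0.1% Tween 80. Serial blood taken by cardiac puncture over 0−24 h into K3EDTA; plasma stored at −70 °C. Analysis by LC−MS/MS, parameters by noncompartmental methods.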

[13] = test system: Ramos; test: Antiproliferative activity against human Ramos cells after 48 hrs; type: functional, cell-based
[14] = Oral bioavailability in Beagle dog at 10 mg/kg by LC-MS/MS analysis; conditions: in vivo
[15] = Solubility of the compound in PBS buffer at 250 uM at pH 7 by UV spectrophotometry; type: physicochemical
[16] = test system: Ramos; test: Antitumor activity against human Ramos cells xenografted in po/ip dosed BALB/c nude mouse assessed as tumor growth inhibition; type: functional, organism-based
Method in brief: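 Female BALB/c nude mice implanted sc in right flank with 7 × 10^6 Ramos cells; dosing began 12 days after inoculation at about 200 mm3, n = 8–10/group. Arms: 75 mg/kg po q.d. 2 days on/5 off in MC/Tween, or 15 mg/kg ip q.d.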

[17] = Oral bioavailability in Wistar rat at 10 mg/kg by LC-MS/MS analysis; conditions: in vivo
[18] = test system: HCT-116; test: Antitumor activity against human HCT116 cells xenografted in BALB/c nude mouse assessed as tumor growth inhibition at 50 mg/kg, po qd administered thrice in a week for 15 days; type: functional, organism-based; design: dose 50 mg/kg
Method in brief: (§2)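 Female BALB/c nude mice implanted sc with 5 × 10^6 HCT-116 cells; treatment began day 8 after inoculation when tumors were 75–144 mm3 (group mean 105 mm3), 9–10 mice/group. Oral gavage at 50 or 75 mg/kg, Mon/Wed/Fri, in 0.5% methylcellulose/0.1% Tween 80, to day 15. Volume (w2l)/2 measured twice weekly. %TGI from day-15 median volumes vs vehicle.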

[19] = test system: HCT-116; test: Antitumor activity against human HCT116 cells xenografted in po dosed BALB/c nude mouse assessed as tumor growth inhibition; type: functional, organism-based; method in brief: as §2
[20] = Cmax in BALB/c mouse at 75 mg/kg, po by LC-MS/MS analysis; type: ADME, organism-based; design: dose 75 mg/kg, route oral; conditions: in vivo
Method in brief: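 Male BALB/c mice (~10−12 weeks, 17−22 g) gavaged with 75 mg/kg as a suspension in 0.5% methylcellulose/0.1% Tween 80. Serial blood by cardiac puncture over 0−24 h into K3EDTA, plasma stored at −70 °C, LC−MS/MS; parameters by noncompartmental analysis.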

[21] = AUC (0 to infinity) in BALB/c mouse at 5 mg/kg, iv by LC-MS/MS analysis; type: ADME, organism-based; design: time infinity, dose 5 mg/kg, route intravenous; conditions: plasma
[22] = Half life in dog liver microsomes at 5 uM by LC-MS/MS analysis; type: ADME, Canis lupus familiaris, Microsome; method in brief: as §1
[23] = Clearance in BALB/c mouse at 5 mg/kg, iv by LC-MS/MS analysis; type: ADME, organism-based; design: dose 5 mg/kg, route intravenous; conditions: in vivo
[24] = biological target: Cytochrome P450 2C19 (Homo sapiens, UniProt P33261); test: Inhibition of CYP2C19 in human liver microsomes using mephenytoin as substrate after 60 mins by LC-MS/MS analysis; type: ADME, Microsome
Method in brief: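 Human liver microsomes (0.5 mg/mL for CYP2C19, 1 mg/mL for CYP2C9), NADPH 1 mM, test at 0.05−25 μM (DMSO 0.35% final), 37 °C; probes mephenytoin 25 μM (CYP2C19) and tolbutamide 120 μM (CYP2C9), 60 min each. IC50 from decrease in metabolite formation vs vehicle.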

[25] = test system: HCT-116; test: Antiproliferative activity against human HCT116 cells after 48 hrs; type: functional, cell-based; conditions: HCT-116, 48 h

Chain of Cytochrome P450 2C19 (P33261 whole entry): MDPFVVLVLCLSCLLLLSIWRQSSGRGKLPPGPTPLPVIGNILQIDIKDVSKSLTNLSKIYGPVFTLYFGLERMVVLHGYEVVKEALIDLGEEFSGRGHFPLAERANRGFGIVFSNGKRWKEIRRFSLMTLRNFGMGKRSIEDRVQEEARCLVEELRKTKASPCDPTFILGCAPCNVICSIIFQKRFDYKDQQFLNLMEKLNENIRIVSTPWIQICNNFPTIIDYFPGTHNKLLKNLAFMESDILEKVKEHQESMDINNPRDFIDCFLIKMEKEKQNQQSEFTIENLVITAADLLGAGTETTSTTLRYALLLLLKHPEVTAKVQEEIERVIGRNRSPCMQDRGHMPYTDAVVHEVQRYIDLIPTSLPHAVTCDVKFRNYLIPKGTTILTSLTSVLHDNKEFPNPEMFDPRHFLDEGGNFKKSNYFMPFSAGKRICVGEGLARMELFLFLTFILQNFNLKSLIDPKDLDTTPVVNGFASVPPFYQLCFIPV
Chain of Cytochrome P450 3A4 (P08684 whole entry): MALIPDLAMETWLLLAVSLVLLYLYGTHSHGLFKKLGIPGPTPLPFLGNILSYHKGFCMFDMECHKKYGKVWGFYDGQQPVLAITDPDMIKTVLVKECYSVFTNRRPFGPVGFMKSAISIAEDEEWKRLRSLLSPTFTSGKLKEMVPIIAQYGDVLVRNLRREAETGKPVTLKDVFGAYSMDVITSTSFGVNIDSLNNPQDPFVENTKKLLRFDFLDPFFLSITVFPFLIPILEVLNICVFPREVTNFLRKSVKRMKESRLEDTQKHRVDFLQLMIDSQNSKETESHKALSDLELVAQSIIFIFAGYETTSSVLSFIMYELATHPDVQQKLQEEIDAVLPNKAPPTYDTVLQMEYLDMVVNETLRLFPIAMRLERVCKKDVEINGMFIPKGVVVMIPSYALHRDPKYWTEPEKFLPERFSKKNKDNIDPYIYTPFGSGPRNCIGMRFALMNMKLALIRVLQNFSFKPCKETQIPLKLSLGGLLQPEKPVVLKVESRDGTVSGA
Chain of Tyrosine-protein kinase JAK2 (O60674 whole entry): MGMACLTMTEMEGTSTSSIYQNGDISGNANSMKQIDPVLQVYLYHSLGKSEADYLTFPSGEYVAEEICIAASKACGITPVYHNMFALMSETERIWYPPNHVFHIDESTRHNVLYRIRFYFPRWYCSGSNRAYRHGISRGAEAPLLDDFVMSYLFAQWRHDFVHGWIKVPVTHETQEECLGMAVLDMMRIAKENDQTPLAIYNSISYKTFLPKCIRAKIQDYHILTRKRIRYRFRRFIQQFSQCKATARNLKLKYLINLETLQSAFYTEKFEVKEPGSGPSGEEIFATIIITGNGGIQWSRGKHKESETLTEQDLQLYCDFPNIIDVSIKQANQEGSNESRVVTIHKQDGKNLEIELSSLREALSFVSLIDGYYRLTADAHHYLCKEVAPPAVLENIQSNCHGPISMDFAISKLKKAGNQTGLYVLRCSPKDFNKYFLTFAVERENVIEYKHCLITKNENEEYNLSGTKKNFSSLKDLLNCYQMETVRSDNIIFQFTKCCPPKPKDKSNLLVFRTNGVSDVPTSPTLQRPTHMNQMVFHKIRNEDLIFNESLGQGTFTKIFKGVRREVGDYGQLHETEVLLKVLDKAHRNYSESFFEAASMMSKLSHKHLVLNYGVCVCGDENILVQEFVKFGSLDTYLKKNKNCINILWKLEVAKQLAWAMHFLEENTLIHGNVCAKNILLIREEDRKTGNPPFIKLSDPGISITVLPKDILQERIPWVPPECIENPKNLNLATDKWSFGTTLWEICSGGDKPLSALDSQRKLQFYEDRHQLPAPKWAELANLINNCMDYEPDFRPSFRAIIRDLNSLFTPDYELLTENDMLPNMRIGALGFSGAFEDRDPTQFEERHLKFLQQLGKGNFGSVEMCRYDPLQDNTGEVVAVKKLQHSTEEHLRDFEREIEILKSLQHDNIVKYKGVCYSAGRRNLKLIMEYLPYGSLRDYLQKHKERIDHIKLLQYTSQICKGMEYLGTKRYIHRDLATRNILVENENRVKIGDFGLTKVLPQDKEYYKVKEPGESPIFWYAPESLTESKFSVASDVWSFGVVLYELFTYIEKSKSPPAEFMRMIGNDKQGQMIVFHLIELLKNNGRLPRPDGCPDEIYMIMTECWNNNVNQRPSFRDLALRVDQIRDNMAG
Chain of Cytochrome P450 2D6 (P10635 whole entry): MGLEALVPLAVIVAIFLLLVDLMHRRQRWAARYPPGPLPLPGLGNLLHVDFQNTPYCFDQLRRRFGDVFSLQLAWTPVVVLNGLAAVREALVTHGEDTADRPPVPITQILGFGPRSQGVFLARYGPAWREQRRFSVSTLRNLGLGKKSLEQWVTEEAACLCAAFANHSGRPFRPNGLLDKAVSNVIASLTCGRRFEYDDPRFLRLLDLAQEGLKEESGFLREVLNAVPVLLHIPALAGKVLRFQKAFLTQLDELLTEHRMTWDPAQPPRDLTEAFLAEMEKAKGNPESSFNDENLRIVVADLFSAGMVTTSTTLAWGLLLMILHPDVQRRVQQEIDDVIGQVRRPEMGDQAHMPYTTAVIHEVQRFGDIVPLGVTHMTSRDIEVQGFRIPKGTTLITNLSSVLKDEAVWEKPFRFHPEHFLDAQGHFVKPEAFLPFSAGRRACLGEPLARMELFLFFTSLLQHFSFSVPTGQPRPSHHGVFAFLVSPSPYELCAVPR

`CN1C/C=C/CCOc2cccc(c2)-c2ccnc(n2)Nc2cccc(c2)C1` [ZOTIRACICLIB] gave an IC50 [1] of 950 nM, a fraction unbound at 4 h, 1000 ng/ml [2] of 0.001 and an IC50 [3] of 59 nM. The IC50 [4] was greater than 25000 nM, the Papp B→A at 5 µM [5] was 27.4 ×10⁻⁶ cm/s and the inhibition in vivo at 15 mg/kg [6] was 63%. It also gave an IC50 [7] of 73 nM, a half-life at 5 µM [8] of 11 min and an IC50 [9] of 72 nM. For the same compound, the inhibition [10] was “Active”, the IC50 [11] was 140 nM and the half-life [12] was 366 min. It also gave an IC50 [13] of 33 nM, a bioavailability [14] of 37% and a solubility at 250 µM [15] of 71.8 µg/mL (≈ 193 µM). The “growth inhibition (GI)” value [16] was “Dose-dependent effect”, the bioavailability [17] was 4% and the “growth inhibition (GI)” value [18] was “Active”. The “growth inhibition (GI)” value [19] was “Dose-dependent effect”, the Cmax [20] was 1030 ng/mL and the AUC(0-inf) [21] was 752 ng·h/mL. The half-life at 5 µM [22] was 33 min, the clearance [23] was 110 mL/min/kg and the IC50 [24] was greater than 25000 nM. For the same compound, the IC50 [25] was 79 nM.
